Experiments:
[1] = test system: three melanoma cell lines (B16-F1, A375, WM-164); assay: SRB assay, average over melanoma cell lines and selectivity vs fibroblast; assay type: cell-based, human, mouse; conditions: Fibroblast, read-out: Aver. (average IC50 of three melanoma cells IC50s)
DU 145 cells = assay: SRB antiproliferative assay, DU 145 prostate cancer cells; assay type: cell-based, human; conditions: Homo sapiens, DU-145, 96 h, read-out: IC50 ± SEM DU 145
Summary of the method: (§1)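 Prostate cancer cells were grown in RPMI1640 with 10% FBS at 37 °C, 5% CO2. Cells were fixed with 10% TCA and stained with 0.4% SRB, and absorbance was read at 540 nm. IC50 came from nonlinear regression of % survival versus concentration.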

PC-3 cells = assay: SRB antiproliferative assay, PC-3 prostate cancer cells; assay type: cell-based, human; conditions: Homo sapiens, PC-3, 96 h, read-out: IC50 ± SEM PC-3
LNCaP cells [2] = assay: SRB antiproliferative assay, LNCaP prostate cancer cells; assay type: cell-based, human; conditions: Homo sapiens, LNCaP, 96 h, read-out: IC50 ± SEM LNCaP
Summary of the method: as §1

PPC-1 cells = assay: SRB antiproliferative assay, PPC-1 prostate cancer cells; assay type: cell-based, human; conditions: Homo sapiens, PPC-1, 96 h, read-out: IC50 ± SEM PPC-1
Summary of the method: as §1

RH7777 cells = assay: SRB assay, RH7777 control cells; assay type: cell-based; conditions: Homo sapiens, RH7777, 96 h, read-out: IC50 ± SEM RH7777
Summary of the method: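 PC-3 cells were grown in RPMI1640 with 10% FBS, and RH7777 cells in DMEM with 10% FBS, both at 37 °C, 5% CO2. Cells were fixed with 10% TCA, stained with 0.4% SRB and read at 540 nm. IC50 came from nonlinear regression of % survival versus concentration.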

A375 cells [3] = assay: Flow cytometric cell cycle analysis, A375; assay type: cell-based, human; conditions: A375, tested 1, 5, 10, 20 μM, 48 h
LNCaP cells [4] = assay: Flow cytometric cell cycle analysis, LNCaP; assay type: cell-based, human; conditions: tested 1, 5, 10, 20 μM, 48 h
LPA1 = LPA1 (Homo sapiens, UniProt Q92633); assay: FLIPR intracellular calcium mobilization assay, LPA1-transfected Chem-1 cells; assay type: cell-based
LPA1, sequence (Q92633 whole entry, species assumed): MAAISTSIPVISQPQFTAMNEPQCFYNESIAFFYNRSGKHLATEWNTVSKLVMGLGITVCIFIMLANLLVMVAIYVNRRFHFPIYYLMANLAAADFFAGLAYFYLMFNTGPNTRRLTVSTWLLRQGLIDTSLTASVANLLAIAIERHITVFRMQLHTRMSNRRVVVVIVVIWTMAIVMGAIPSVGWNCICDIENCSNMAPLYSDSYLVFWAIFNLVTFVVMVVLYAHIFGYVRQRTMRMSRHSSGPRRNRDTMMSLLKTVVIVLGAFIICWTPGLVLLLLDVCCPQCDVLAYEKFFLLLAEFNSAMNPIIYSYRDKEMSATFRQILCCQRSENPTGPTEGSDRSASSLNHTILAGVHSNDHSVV

LPA3 = target: T1, LPA3 (Homo sapiens, UniProt Q9UBY5); assay: FLIPR intracellular calcium mobilization assay, LPA3-transfected Chem-1 cells; assay type: cell-based
T1 sequence (Q9UBY5 1-353): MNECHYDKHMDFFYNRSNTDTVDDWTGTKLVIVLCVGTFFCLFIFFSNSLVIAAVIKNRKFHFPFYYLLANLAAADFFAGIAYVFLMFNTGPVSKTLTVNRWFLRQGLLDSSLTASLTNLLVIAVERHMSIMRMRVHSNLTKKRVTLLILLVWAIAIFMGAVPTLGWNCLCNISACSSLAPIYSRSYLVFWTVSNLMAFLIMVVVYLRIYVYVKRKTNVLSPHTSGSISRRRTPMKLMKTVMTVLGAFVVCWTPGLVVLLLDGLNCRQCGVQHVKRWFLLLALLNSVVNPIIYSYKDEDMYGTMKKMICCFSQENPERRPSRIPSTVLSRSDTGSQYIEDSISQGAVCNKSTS

LPA5 = LPA5 (Homo sapiens, UniProt Q9H1C0); assay: FLIPR intracellular calcium mobilization assay, LPA5-transfected Chem-1 cells; assay type: cell-based
LPA5, sequence (Q9H1C0 whole entry, species assumed): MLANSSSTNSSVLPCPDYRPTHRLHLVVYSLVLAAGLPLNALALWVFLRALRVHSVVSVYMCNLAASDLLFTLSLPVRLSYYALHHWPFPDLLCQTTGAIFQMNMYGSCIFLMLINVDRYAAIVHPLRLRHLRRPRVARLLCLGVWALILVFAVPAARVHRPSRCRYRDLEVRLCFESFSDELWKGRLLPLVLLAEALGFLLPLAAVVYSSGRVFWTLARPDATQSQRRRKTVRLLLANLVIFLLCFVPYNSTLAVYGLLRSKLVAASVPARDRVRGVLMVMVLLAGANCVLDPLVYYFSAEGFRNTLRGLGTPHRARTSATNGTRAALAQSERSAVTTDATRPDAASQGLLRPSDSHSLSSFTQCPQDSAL

A375 cells [5] = assay: Melanoma colony-formation assay; assay type: cell-based, human; conditions: 14 days
Summary of the method: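 A375 cells were plated at colony-forming density (2000 per well) in DMEM with FBS and antibiotic-antimycotic at 37 °C, 5% CO2. Test compound was added at 2, […], with matching DMSO dilution as vehicle control. After 14 days' growth, colonies were stained with 0.1% […] for 30 min, rinsed and counted with an automated colony counter.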

[6] = against oleoyl-LPA at EC80, top concentration 10 μM
[7] = top concentration 10 μM, 15% activation of oleoyl-LPA Emax = agonist

CCCCCCCCCCCCCCCCNC(=O)[C@@H]1CSC(c2cc(OC)c(OC)c(OC)c2)N1 (mixture of isomers) [Compound 3ad, (2RS,4R)-2-(3,4,5-Trimethoxy-phenyl)-thiazolidine-4-carboxylic acid hexadecylamide]
IC50 [1]: 1200 nM
IC50 (DU 145 cells): 1700 ± 100 nM
IC50 (PC-3 cells): 1800 ± 100 nM
IC50 (LNCaP cells [2]): 800 ± 100 nM
IC50 (PPC-1 cells): 400 ± 100 nM
IC50 (RH7777 cells): 7200 ± 100 nM
concentration at which accumulation of cells in sub-G1 phase became apparent (A375 cells [3]): 5 µM
concentration at which accumulation of cells in sub-G1 phase became apparent (LNCaP cells [4]): 5 µM
antagonist activity on LPA1, in words (LPA1; [6]): did not exhibit any dose-dependent antagonist activity
agonist activity on LPA1, in words (LPA1; [7]): did not exhibit any dose-dependent agonist activity
antagonist activity on LPA3, in words (LPA3; [6]): did not exhibit any dose-dependent antagonist activity
agonist activity on LPA3, in words (LPA3; [7]): did not exhibit any dose-dependent agonist activity
antagonist activity on LPA5, in words (LPA5; [6]): did not exhibit any dose-dependent antagonist activity
agonist activity on LPA5, in words (LPA5; [7]): did not exhibit any dose-dependent agonist activity
inhibition of A375 colony formation (A375 cells [5]; 2 μM): effectively inhibit
inhibition of A375 colony formation (A375 cells [5]; 20 μM): almost completely inhibited
inhibition of A375 colony formation (A375 cells [5]; 100 μM): completely inhibited
